# Screens: PubChem, The Scripps Research Institute Molecular Screening Center
# In the library only some 1.8% were active in any assay of this set; here they are far more common.
# CHRM4 PAM – positive allosteric modulators of human muscarinic M4 receptor; P08173; CHO-K1 hM4/Gqi5, Fluo-8 calcium fluorescence, ACh EC20; 0% = ACh EC20, 100% = maximal ACh; activation, % at 3 µM; 0.4% of 360,000 active; AID 624126;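 active = activation above its plate's cutoff, the mean activation of sample wells plus 3 SD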
# CHRM4 antagonist – CHRM4 antagonism in calcium assay; P08173; CHO-hM4 cells, ACh EC80, Fluo-8 calcium fluorescence; inhibition, % at 3 µM; 0.73% of 360,000 active; AID 624125;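 active = inhibition above its plate's cutoff, the mean inhibition of sample wells plus 3 SD, cut at about 27% in these data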
# M5 ag – agonists of human muscarinic M5 receptor (CHRM5). activation, % at 3 µM. CHO-K1 hM5 cells, Fluo-8 calcium fluorescence; 0% DMSO wells, 100% maximal acetylcholine response. 0.19% of 360,000 active. P08912;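 active = activation above the run's mean over test compounds plus 3 SD, cut at about 23% in these data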;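 note: signal is peak over basal fluorescence ratio across the kinetic read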
# Target sequence (P08912 whole entry, looked up): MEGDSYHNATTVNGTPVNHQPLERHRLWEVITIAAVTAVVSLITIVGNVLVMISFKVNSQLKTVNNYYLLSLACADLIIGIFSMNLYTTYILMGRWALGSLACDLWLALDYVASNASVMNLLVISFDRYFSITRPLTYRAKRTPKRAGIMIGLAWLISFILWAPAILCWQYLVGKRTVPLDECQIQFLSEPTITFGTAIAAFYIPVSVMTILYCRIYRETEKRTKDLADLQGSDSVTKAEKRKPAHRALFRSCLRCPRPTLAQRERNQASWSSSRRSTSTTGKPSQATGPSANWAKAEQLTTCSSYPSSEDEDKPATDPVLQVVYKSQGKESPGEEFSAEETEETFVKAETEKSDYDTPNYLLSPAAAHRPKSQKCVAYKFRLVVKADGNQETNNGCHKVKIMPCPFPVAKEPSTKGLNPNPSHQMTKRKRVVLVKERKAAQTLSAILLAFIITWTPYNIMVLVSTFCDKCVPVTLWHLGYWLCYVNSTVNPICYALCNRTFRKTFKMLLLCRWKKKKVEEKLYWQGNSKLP
# M4 ag – agonists of human muscarinic M4 receptor (CHRM4). CHO-K1 hM4/Gqi5, Fluo-8 calcium fluorescence; vehicle 0%, full acetylcholine response 100%. activation, % at 3 µM. 0.14% of 360,000 active;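 active = activation above the run mean over all test wells plus 3 SD, cut at about 32% in these data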;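 note: peak over basal fluorescence ratio per well then scaled between controls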
# M5 antag – antagonists of human muscarinic M5 receptor (CHRM5); P08912; CHO-hM5 cells, Fluo-8 calcium fluorescence, ACh EC80; inhibition, % at 3 µM; 0.59% of 360,000 active; AID 624040;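 active = inhibition above a per-plate cutoff, the mean of that plate's test compounds plus 3 SD, cut at about 27% in these data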
# CHRM5 PAM – CHRM5 positive allosteric modulation. activation, % at 3 µM. CHO-K1 hM5, Fluo-8 calcium, ACh EC20 PAM; 0% = ACh EC20, 100% = ACh EC100. 0.3% of 360,000 active. P08912;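 active = activation above the run cutoff, the mean activation of all test compounds plus 3 SD, cut at about 18% in these data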
#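 Replicates: One well per compound, no replicates | System: Human M5 receptor in CHO-K1 cells | Benchmarks: Low control EC20 acetylcholine (0%), high control EC100 acetylcholine (100%) | Probe or stimulus: Acetylcholine, EC20 level | Times: Fluo-8 loading 80 min at 37 °C plus 30 min room temperature | Signal: Intracellular calcium via Fluo-8 fluorescence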
# Hits are given with their value; – = inactive.
SMILES,CHRM4 PAM,CHRM4 antagonist,M5 ag,M4 ag,M5 antag,CHRM5 PAM
CCN(CC)CCC#CC(O)(c1ccccc1)C1CCCCC1 (configuration not stated),–,94,–,–,98,–
COc1ccc(-c2nnc(-c3ccc(OCC(C)C)cc3)o2)cc1,22.1,–,–,–,–,–
CCOC(=O)c1ccc(NC(=O)c2ncn3c2C(=O)N[C@H](C)C3)cc1,17.0,–,–,–,–,–
Cc1ccsc1/C=N/Nc1ccc(F)cc1F,–,–,–,–,–,–
NS(=O)(=O)c1ccc(NS(=O)(=O)c2ccc(NC(=O)c3ccc(-c4ccccc4)cc3)cc2)cc1,–,–,27,–,–,–
CCCC1C(=O)Nc2ccccc2N1C(=O)c1cccc(C)c1 (configuration not stated),–,45,–,–,29,–
COC(=O)CC1=Nc2ccccc2NC(=O)C1,–,–,–,–,–,–
O=C1C=CC(=Nc2ccc(F)cc2)O1,–,–,–,–,–,22
Cc1nc(NC(=O)c2ccco2)sc1-c1csc(Nc2ccc(Cl)cc2Cl)n1,–,–,47,–,–,–
C=CCOc1ccc(/C=N/NC(=O)CN2CCOCC2)cc1OCC,–,–,–,–,–,–
CCOC(=O)C1=CC[C@@H](c2ccccc2)N(S(=O)(=O)c2ccc(C)cc2)[C@H]1c1ccc(C#N)cc1,–,–,–,–,–,–
CCc1nnc(NC(=O)CSc2nc(N)c(NC(=O)c3ccc(OC)cc3)c(=O)[nH]2)s1,–,–,–,–,–,–
O=C1c2ccccc2C(=O)N1CC#CCN1CCN(C(c2ccccc2)c2ccccc2)CC1,–,–,–,–,–,–
O=C(CC[C@H]1O[C@@H](n2cnc3c(NC(=O)c4ccccc4)ncnc32)[C@H](O)[C@@H]1O)NCC1CCCO1 (some centres not stated),20,–,–,–,–,–
Cc1cc(C)cc(NC(=O)CSc2nc3[nH]ncc3c(=O)[nH]2)c1,31,–,–,–,–,22
O=P(CCO)(c1ccccc1)c1ccccc1,–,–,–,–,–,–
O=C(O)COCC(=O)N1CCN(C(c2ccccc2)c2ccccc2)CC1,–,41,–,–,40,–
O=Cc1cn(CC(=O)Nc2ccc3c(c2)OCO3)c2ccccc12,–,–,–,–,27,–
Cc1cc2c(c(=O)n1Cc1ccco1)C(c1cccnc1)C(C#N)=C(N)O2 (configuration not stated),30,–,–,–,–,–
O=C1NCCN1CCNS(=O)(=O)c1ccc(F)c(Cl)c1,–,–,–,–,–,–
Brc1cccc(OCCCCN2CCCCC2)c1,–,53,–,–,–,–
CC(=O)OCCCCCCCCCCC[N+]1(C)CCCCC1,–,56,–,–,–,–
Cc1ccc(NC(=O)NNC(=O)COc2ccc([N+](=O)[O-])cc2)cc1C,–,–,–,–,–,–
O=C(C1CCN(c2ccc(N3CCOCC3)nn2)CC1)N1CCc2ccccc2C1,–,46.4,–,–,–,–
COc1cccc(CN(C)C(=O)c2cc(-c3ccc(OC)c(OC)c3)nc3ccccc23)c1,–,30,–,–,28,–
SMILES,CHRM4 PAM,CHRM4 antagonist,M5 ag,M4 ag,M5 antag,CHRM5 PAM
O=C(NNC1=NCCCCC1)c1cccc([N+](=O)[O-])c1,–,–,–,–,–,19
Cc1ccnc(NS(=O)(=O)c2ccc(NC(=O)C3CC3)cc2)n1,–,–,–,–,–,–
Cc1ccccc1NC1=NS(=O)(=O)c2ccccc21,–,–,–,–,–,–
CC(=O)c1ccc(N2CCN(c3ccccc3O)CC2)c([N+](=O)[O-])c1,–,–,–,–,31,–
CC(OC(=O)Cc1n[nH]c(=O)c2ccccc12)C(=O)Nc1cc(Cl)cc(Cl)c1 (configuration not stated),–,–,–,–,–,–
O=C(CN1CCCCCC1)N1c2ccccc2Sc2ccccc21,–,94,–,–,94,–
O=C1CCN(Cc2ccccc2)C(=O)N1,–,–,–,–,–,–
COc1cc(Cl)ccc1OCc1cc(C(=O)N2CCCCCC2)no1,–,–,–,–,–,–
CCOC(=O)C1=C(COC(=O)[C@H](C)NS(=O)(=O)c2ccc(NC(C)=O)cc2)NC(=O)NC1C (some centres not stated),–,–,–,–,–,–
Cn1c(SCC(=O)N2CCOCC2)nc2cccnc21,–,–,–,–,–,21
CC1CCN(c2c(NCC3CCC(C(=O)NC4CCCCCC4)CC3)c(=O)c2=O)CC1 (configuration not stated),–,31,–,–,–,–
CN(C)c1cc[n+](CC(=O)Nc2ccc(Oc3ccccc3)cc2)cc1,–,43,–,–,–,–
O=C(Nc1ccc2[nH]c(=O)[nH]c2c1)c1cccc([N+](=O)[O-])c1,–,–,–,–,–,–
O=C(c1ccc(=O)oc1)N1CCN(C(c2ccccc2)c2ccccc2)CC1,–,43,–,–,36,–
O=C1C2CSCN2C(=O)CN1CCCN1CCN(C(c2ccccc2)c2ccccc2)CC1 (configuration not stated),–,32,–,–,–,–
O=C(NCc1ccccc1)C1=C[C@H](c2coc3ccccc3c2=O)C[C@H](OCCCCO)O1,–,–,–,–,–,–
CCN(CC(=O)NCc1cccs1)C(=O)/C=C/c1cccc(Br)c1,–,–,–,–,–,–
COc1cccc(C(c2nnnn2C2CCCCC2)N2CCN(C/C=C/c3ccccc3)CC2)c1OC (configuration not stated),–,29,–,–,41,–
O=P(CCCO)(Cc1ccccc1)Cc1ccccc1,–,–,–,–,–,–
O=[N+]([O-])c1ccc(Oc2ccc(S(=O)(=O)Nc3ccccc3)cc2)cc1,–,53,–,39,43,–
O=C(CCc1nc2ccccc2c(=O)[nH]1)N1CCN(C/C=C/c2ccccc2)CC1,–,–,–,–,28,–
Cc1ccc(S(=O)(=O)NNC(=O)CC#N)cc1,–,–,–,–,–,21.2
CCCCN1C(=N)N([C@@H](C)CN2CCC[C@H]2CN2C(N)=NC[C@H]2CC(C)C)C[C@H]1Cc1ccccc1,–,–,–,–,33,–
